Assay results of several laboratories.
Compare with care: the assays were run in different laboratories.
Read-out: binding
CREBBP bromodomain: CREB-binding protein, bromodomain (CREBBP, Homo sapiens, UniProt Q92793)
tspO: tspO (Cereibacter sphaeroides, UniProt Q9RFC8)
PIK3CG: Phosphatidylinositol 4,5-bisphosphate 3-kinase catalytic subunit gamma isoform (PIK3CG, Homo sapiens, UniProt P48736)

CC1=C(/C=C/C(C)=C/C=C/C(C)=C/C=O)C(C)(C)CCC1
Kd (Cellular retinoic acid-binding protein 2 (CRABP2, Homo sapiens, UniProt P29373, L122E/R133K); fluorescence): 104 nM

Cc1cc(/N=N/c2ccc(S(=O)(=O)O)cc2)cc(C)c1O
Kd (CREBBP bromodomain; fluorescence): 44000 nM

CC(C)=CCc1c(O)ccc(C(=O)/C=C/c2ccc(O)cc2)c1O
Kd (Dihydroorotate dehydrogenase (quinone), mitochondrial (DHODH, Homo sapiens, UniProt Q02127); ITC): 1330 nM

Nc1nc2c(ncn2[C@@H]2O[C@H](COP(=O)(O)OP(=O)(O)O)[C@@H](OP(=O)(O)OP(=O)(O)O)[C@H]2O)c(=O)[nH]1
Kd (Dihydrofolate synthase/folylpolyglutamate synthase (Escherichia coli, UniProt P08192); ITC): 130000 nM

C=CC1=C(C)c2cc3[nH]c(cc4nc(cc5[nH]c(cc1n2)c(C)c5CCC(=O)O)C(CCC(=O)O)=C4C)c(C)c3C=C
Kd (tspO; fluorescence): 900 nM

C=CC(=O)N1CCC(C(=O)N(C)CC(=O)N2CCN(c3nc(-c4cnc(N)nc4C(F)F)nc(N4CCOCC4)n3)CC2)CC1
Kd (PIK3CG; competition with immobilised ligand): 9.4 nM

C=CC1=C(C)C2=Cc3c(C=C)c(C)c4[n]3[Fe]([Cl])[n]3c(c(C)c(CCC(=O)O)c3=CC3=NC(=C4)C(C)=C3CCC(=O)O)=CC1=N2
Kd (tspO; fluorescence): 900 nM

Cc1cc(/N=N/c2ccc(S(=O)(=O)O)cc2)ccc1O
Kd (CREBBP bromodomain; fluorescence): 76000 nM

Cn1nnc2ccc(NC(=O)c3cccc(C(=O)O)c3)cc21
Kd (CREBBP bromodomain; competition with immobilised ligand): 17000 nM

Cc1cc2nc3c(=O)[nH]c(=O)nc-3n(C[C@H](O)[C@H](O)[C@H](O)CO)c2cc1C
Kd (Riboflavin-binding protein (Gallus gallus, UniProt P02752); ITC): 127 nM

C=CC(=O)N1CCC(C(=O)NCC(=O)N2CCN(c3nc(-c4cnc(N)nc4C(F)F)nc(N4CCOCC4)n3)CC2)CC1
Kd (PIK3CG; competition with immobilised ligand): 1.6 nM

CO[C@H]1[C@H](O)[C@@H](CO)OC(O)[C@@H]1O (stereo partly drawn)
Kd (Nucleolar RNA helicase 2 (Homo sapiens, UniProt Q9NR30); MST): 3980 nM
